Results reported in ChEMBL document CHEMBL1155784, “Aromatic 2-chloroethyl urea derivatives and bioisosteres. Part 2: Cytocidal activity and effects on the nuclear translocation of thioredoxin-1, and the cell cycle progression” (2008).
Activity calls are given as the source filed them. No cut-off for these calls is given here.

What was measured:
HT-29 = test: Growth inhibition of human HT29 cells after 48 hrs by sulforhodamine B assay; type: functional; conditions: HT-29, 48 h
How it was run: (§1)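 NCI-style sulforhodamine B assay. HT-29 (5×10³), M21 or MCF-7 (3.5×10³) cells were grown 24 h, then given DMSO-solubilized drug at 100 to 0.7 µM final (DMSO <0.5%) for 48 h. Fixed in cold 10% TCA, stained with 0.1% SRB, read at 585 nm after subtracting a day-0 plate. Inhibition is relative to DMSO controls; GI50 from at least triplicate runs.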

M21 [1] = test: Growth inhibition of human M21 cells after 48 hrs by sulforhodamine B assay; type: functional; conditions: M21, 48 h; how it was run: as §1
MCF7 [2] = test: Growth inhibition of human MCF7 cells after 48 hrs by sulforhodamine B assay; type: functional; conditions: MCF7, 48 h; how it was run: as §1
M21 [3] = test: Inhibition of nuclear translocation of thioredoxin 1 in human M21 cells at 5 uM after 18 hrs by immunocytochemistry; type: functional, cell-based
How it was run: (§2)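 M21 cells seeded on fibronectin-coated coverslips, held 18 h at 37 °C, then treated with compounds (5–50 µM; reference agents 0.1–40 µM) or 0.1% DMSO. Fixed in 3.7% formaldehyde, permeabilized with 0.1% saponin, and blocked in 3% BSA. Stained 1 h at 37 °C with anti-thioredoxin-1 monoclonal (1/200), then with Alexa-488 anti-mouse IgG plus DAPI for nuclei.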

MCF7 [4] = test: Cell cycle arrest in human MCF7 cells assessed as S phase accumulation at 2 times GI50 after 24 hrs by flow cytometry
MCF7 [5] = test: Cell cycle arrest in human MCF7 cells assessed as G2/M phase accumulation at 2 times GI50 after 24 hrs by flow cytometry
MCF7 [6] = test: Cell cycle arrest in human MCF7 cells assessed as G0/G1 phase accumulation at 2 times GI50 after 24 hrs by flow cytometry
M21 [7] = test: Inhibition of nuclear translocation of thioredoxin 1 in human M21 cells at 50 uM after 18 hrs by immunocytochemistry; type: functional, cell-based; how it was run: as §2
M21 [8] = test: Inhibition of nuclear translocation of thioredoxin 1 in human M21 cells at 10 uM after 18 hrs by immunocytochemistry; type: functional, cell-based; how it was run: as §2
MCF7 [9] = test: Cell cycle arrest in human MCF7 cells assessed as […] phase accumulation at 2 times GI50 after 24 hrs by flow cytometry; type: functional
MCF7 [10] = test: Cell cycle arrest in human MCF7 cells assessed as S phase accumulation at 2 times GI50 after 24 hrs by flow cytometry; type: functional
MCF7 [11] = test: Cell cycle arrest in human MCF7 cells assessed as G2/M phase accumulation at 2 times GI50 after 24 hrs by flow cytometry; type: functional
M21 [12] = test: Inhibition of nuclear translocation of thioredoxin 1 in human M21 cells at 0.1 uM after 18 hrs by immunocytochemistry; type: functional, cell-based; how it was run: as §2
M21 [13] = test: Inhibition of nuclear translocation of thioredoxin 1 in human M21 cells at 25 uM after 18 hrs by immunocytochemistry; type: functional, cell-based; how it was run: as §2

SMILES	GI50 (HT-29)	GI50 (M21 [1])	GI50 (MCF7 [2])	Activity (MCF7 [4])	Activity (MCF7 [5])	Activity (MCF7 [6])	Activity (M21 [7])	also measured
O=C(CCl)NC(=O)Nc1ccc(OC2CCCCCC2)cc1	2.3 µM	5 µM	3.6 µM	30%	11%	59%	–	Activity (M21 [3]): Active
O=C(NCCCl)Nc1ccc2ccccc2c1	–	–	–	–	–	–	Active	Activity (M21 [8]): Active
O=C(CCl)NC(=O)Nc1cccc(OC2CCCCCC2)c1	6.9 µM	4.2 µM	7.2 µM	31%	11%	58%	–	Activity (M21 [3]): Active
CC(C)(C)c1ccc(NC(=O)NCCCl)cc1	–	–	–	–	–	–	inactive	Activity (M21 [8]): inactive; Activity (MCF7 [9]): 17%; Activity (MCF7 [10]): 24%; Activity (MCF7 [11]): 58%
O=C(CCl)NC(=O)Nc1cccc(OC2CCCC2)c1	3.1 µM	3.5 µM	6.2 µM	34%	13%	53%	–	Activity (M21 [3]): Active
COc1cc2c(c(OC)c1OC)-c1ccc(OC)c(=O)cc1[C@@H](NC(C)=O)CC2 [COLCHICINE]	–	–	–	–	–	–	–	Activity (M21 [12]): inactive; Activity (MCF7 [9]): 19%; Activity (MCF7 [10]): 19%; Activity (MCF7 [11]): 62%
c1ccc(COc2ccc(NC3=NCCO3)cc2)cc1	10.3 µM	15.9 µM	11.1 µM	–	–	–	Active	Activity (M21 [13]): Active
O=C(CCl)NC(=O)Nc1ccc(OC2CCCC2)cc1	3.1 µM	2.9 µM	3.9 µM	33%	9%	58%	–	Activity (M21 [3]): Active
O=C(NCCCl)Nc1ccc(OC2CCCCC2)cc1	–	–	–	–	–	–	Active	Activity (MCF7 [9]): 57%; Activity (MCF7 [10]): 29%; Activity (MCF7 [11]): 14%
O=C(NCCCl)Nc1ccc(I)cc1	–	–	–	–	–	–	Active	Activity (M21 [8]): Active; Activity (MCF7 [9]): 25%; Activity (MCF7 [10]): 33%; Activity (MCF7 [11]): 42%
O=C(NCCCl)Nc1cccc(OC2CCCCCC2)c1	–	–	–	–	–	–	Active	Activity (MCF7 [9]): 72%; Activity (MCF7 [10]): 22%; Activity (MCF7 [11]): 6%
O=C(CCl)NC(=O)Nc1ccc(I)cc1	–	–	–	22%	10%	68%	–	Activity (M21 [3]): Active
Cc1ccc(NC2=NCCO2)cc1C	–	–	–	–	–	–	–	Activity (M21 [8]): Active
O=C(NCCCl)Nc1ccc(OC2CCCCCC2)cc1	–	–	–	–	–	–	Active	Activity (MCF7 [9]): 75%; Activity (MCF7 [10]): 19%; Activity (MCF7 [11]): 6%
c1ccc(Oc2cccc(NC3=NCCO3)c2)cc1	5.5 µM	9.6 µM	12.2 µM	–	–	–	inactive	Activity (M21 [13]): inactive
O=C(CCl)NC(=O)Nc1ccc(OC2CCCCC2)cc1	3.1 µM	5 µM	4.7 µM	20%	10%	70%	–	Activity (M21 [3]): Active
O=C(NCCCl)Nc1cccc(OC2CCCC2)c1	–	–	–	–	–	–	Active	Activity (MCF7 [9]): 64%; Activity (MCF7 [10]): 24%; Activity (MCF7 [11]): 12%
CC[C@]1(O)C[C@@H]2CN(CCc3c([nH]c4ccccc34)[C@@](C(=O)OC)(c3cc4c(cc3OC)N(C)[C@H]3[C@@](O)(C(=O)OC)[C@H](OC(C)=O)[C@]5(CC)C=CCN6CC[C@]43[C@@H]65)C2)C1	–	–	–	–	–	–	–	Activity (M21 [12]): inactive
c1ccc(-c2ccc(NC3=NCCO3)cc2)cc1	5.8 µM	8.8 µM	10.6 µM	–	–	–	Active	Activity (M21 [13]): Active

SMILES	GI50 (HT-29)	GI50 (M21 [1])	GI50 (MCF7 [2])	Activity (MCF7 [4])	Activity (MCF7 [5])	Activity (MCF7 [6])	Activity (M21 [7])	also measured
O=C(NCCCl)Nc1cccc(OCc2ccccc2)c1	2.9 µM	6.5 µM	10 µM	–	–	–	inactive	Activity (M21 [8]): inactive
O=C(NCCCl)Nc1ccc2c(c1)CCC2	–	–	–	–	–	–	–	Activity (M21 [13]): Active
O=C(CCl)NC(=O)Nc1ccc(C2CCCCC2)cc1	2.3 µM	0.9 µM	1.5 µM	51%	24%	25%	–	Activity (M21 [3]): Active
c1cc(OC2CCCCCC2)ccc1NC1=NCCO1	16.6 µM	27.1 µM	26.8 µM	14%	4%	82%	Active	–
Ic1ccc(NC2=NCCO2)cc1	–	–	–	10%	76%	14%	–	Activity (M21 [3]): Active
O=C(NCCCl)Nc1ccc(OC2CCCC2)cc1	–	–	–	–	–	–	Active	Activity (MCF7 [9]): 72%; Activity (MCF7 [10]): 19%; Activity (MCF7 [11]): 9%
O=C(NCCCl)Nc1ccc(Oc2ccccc2)cc1	–	–	–	–	–	–	–	Activity (M21 [13]): inactive; Activity (M21 [8]): inactive
CC(=O)O[C@H]1C(=O)[C@@]2(C)[C@H]([C@H](OC(=O)c3ccccc3)[C@]3(O)C[C@H](OC(=O)[C@H](O)[C@@H](NC(=O)c4ccccc4)c4ccccc4)C(C)=C1C3(C)C)[C@]1(OC(C)=O)CO[C@@H]1C[C@@H]2O	–	–	–	–	–	–	–	Activity (M21 [12]): inactive
c1cc(OC2CCCCC2)ccc1NC1=NCCO1	12.6 µM	20.8 µM	19.1 µM	13%	5%	82%	Active	–
c1cc(NC2=NCCO2)cc(OC2CCCCCC2)c1	6.9 µM	14.4 µM	14.8 µM	28%	24%	48%	Active	Activity (M21 [13]): Active
Cc1ccc(NC(=O)NCCCl)cc1C	–	–	–	–	–	–	–	Activity (M21 [13]): inactive; Activity (M21 [8]): inactive
CC(C)(C)c1ccc(NC(=O)NC(=O)CCl)cc1	–	–	–	20%	19%	61%	–	Activity (M21 [3]): Active
CC(C)(C)c1ccc(NC2=NCCO2)cc1	–	–	–	11%	74%	15%	–	Activity (M21 [3]): inactive
O=C(NCCCl)Nc1ccc(-c2ccccc2)cc1	8.3 µM	14.5 µM	42 µM	–	–	–	Active	Activity (M21 [13]): Active
O=C(NCCCl)Nc1ccc(C2CCCCC2)cc1	–	–	–	–	–	–	Active	Activity (MCF7 [9]): 71%; Activity (MCF7 [10]): 13%; Activity (MCF7 [11]): 16%
O=C(CCl)NC(=O)Nc1cccc(OC2CCCCC2)c1	3.8 µM	2.7 µM	6.3 µM	20%	7%	73%	–	Activity (M21 [3]): Active
c1cc(NC2=NCCO2)cc(OC2CCCCC2)c1	4.4 µM	12 µM	15.9 µM	19%	38%	43%	Active	Activity (M21 [13]): Active
c1cc2c(cc1NC1=NCCO1)CCC2	–	–	–	–	–	–	Active	Activity (M21 [13]): Active
O=C(NCCCl)Nc1cccc(OC2CCCCC2)c1	–	–	–	–	–	–	Active	Activity (MCF7 [9]): 59%; Activity (MCF7 [10]): 33%; Activity (MCF7 [11]): 8%
